Test results reported in PMC10784678 (Food Chemistry: X, 2023).
In brackets after ≈: the same amount, converted by molar mass. Like-named read-outs stand apart in the source and are kept apart here.

What was measured:
[1] = molecular target: T1, DPP-IV (Homo sapiens, UniProt P27487); assay: biochemical
[2] = molecular target: T1, DPP-IV; conditions: read-out: IC50 DPP-IV; ref Li et al., 2022; cited from earlier work
[3] = DPPH radical scavenging activity; conditions: positive control
Procedure, shortened: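 Test fractions in 80 % methanol at 2–14 µg/mL; positive control at 1–7 µg/mL. 50 µL sample plus 200 µL 0.1 mM DPPH in methanol, kept from light and shaken 30 min, then read at 517 nm.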

[4] = ABTS radical scavenging activity; conditions: positive control
Procedure, shortened: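 Test fractions in 70 % ethanol at 2–8 µg/mL; positive control at 1–7 µg/mL. Radical made by holding 7 mM ABTS with 0.14 M K₂S₂O₈ for 14 h, then diluted 35-fold in anhydrous ethanol. Sample mixed with radical solution, 6 min dark at 30°C, A734.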

[5] = system: Caco-2 cells; assay: Inhibition of H2O2-induced intracellular ROS production; assay type: cell-based; conditions: positive control 10 μg/mL, 1.0 mmol/L H2O2 6 h; H2O2 group 181.61 %
[6] = system: Caco-2 cells; assay: Cytoprotective activity against H2O2-induced cell apoptosis; assay type: cell-based; conditions: positive control 10 μg/mL; H2O2 group 23.84 %, control 3.92 %
[7] = molecular target: α-glucosidase (Saccharomyces cerevisiae, UniProt P53341); conditions: read-out: IC50 α-glucosidase; ref Tan et al. (2017); cited from earlier work
[8] = read-out: IC50 DPP-Ⅳ, phenolic standards

T1 sequence (P27487 whole entry): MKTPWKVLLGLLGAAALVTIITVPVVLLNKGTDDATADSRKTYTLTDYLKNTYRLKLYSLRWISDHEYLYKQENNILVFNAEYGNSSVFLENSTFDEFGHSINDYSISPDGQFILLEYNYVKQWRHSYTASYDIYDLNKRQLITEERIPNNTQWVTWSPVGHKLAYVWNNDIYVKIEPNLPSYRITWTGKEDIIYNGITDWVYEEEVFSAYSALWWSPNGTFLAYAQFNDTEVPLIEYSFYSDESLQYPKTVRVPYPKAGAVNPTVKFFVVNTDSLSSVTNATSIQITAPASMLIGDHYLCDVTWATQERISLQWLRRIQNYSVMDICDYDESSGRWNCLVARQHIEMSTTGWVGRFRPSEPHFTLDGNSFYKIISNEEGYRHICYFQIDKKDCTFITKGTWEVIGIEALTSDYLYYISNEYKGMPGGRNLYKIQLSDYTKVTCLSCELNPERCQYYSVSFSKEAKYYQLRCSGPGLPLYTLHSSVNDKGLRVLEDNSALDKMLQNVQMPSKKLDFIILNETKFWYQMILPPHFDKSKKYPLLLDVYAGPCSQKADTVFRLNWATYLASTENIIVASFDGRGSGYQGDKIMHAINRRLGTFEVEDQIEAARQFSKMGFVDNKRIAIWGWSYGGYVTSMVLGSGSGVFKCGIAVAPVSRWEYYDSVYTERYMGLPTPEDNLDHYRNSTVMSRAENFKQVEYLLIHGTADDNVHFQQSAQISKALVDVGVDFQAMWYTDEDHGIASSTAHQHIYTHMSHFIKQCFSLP
Chain of α-glucosidase (P53341 whole entry): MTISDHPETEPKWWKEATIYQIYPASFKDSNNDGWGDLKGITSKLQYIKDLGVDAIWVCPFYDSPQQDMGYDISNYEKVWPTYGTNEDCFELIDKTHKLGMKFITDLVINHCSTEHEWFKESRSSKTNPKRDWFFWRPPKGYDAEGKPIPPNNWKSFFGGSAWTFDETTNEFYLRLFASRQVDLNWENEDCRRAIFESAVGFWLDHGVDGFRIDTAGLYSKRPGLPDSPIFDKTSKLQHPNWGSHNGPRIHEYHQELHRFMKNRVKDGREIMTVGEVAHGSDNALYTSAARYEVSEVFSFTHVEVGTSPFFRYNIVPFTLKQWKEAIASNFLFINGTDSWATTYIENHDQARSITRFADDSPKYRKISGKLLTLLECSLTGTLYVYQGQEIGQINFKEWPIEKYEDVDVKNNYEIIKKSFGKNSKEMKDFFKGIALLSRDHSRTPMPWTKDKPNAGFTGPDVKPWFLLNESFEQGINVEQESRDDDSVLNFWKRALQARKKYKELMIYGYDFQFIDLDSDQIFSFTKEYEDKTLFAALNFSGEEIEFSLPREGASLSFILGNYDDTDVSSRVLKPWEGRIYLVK

| IC50 [1] [µM] | Structure (SMILES) | also measured |
| --- | --- | --- |
| 104.3 ± 0.95 | Oc1cc(O)c2c(c1)O[C@H](c1ccc(O)c(O)c1)[C@H](O)C2 [(-) - Epicatechin] | – |
| 162.48 ± 0.16 | O=C(O)/C=C/c1ccc(O)c(O)c1 [Caffeic acid] | – |
| > 200 | O=C(O)c1ccc(O)c(O)c1 [Protocatechuic acid] | – |
| > 200 | O=C(O)c1ccccc1O [Salicylic acid] | – |
| 78.92 ± 0.62 | O=C1c2c(O)cc(O)cc2OC(c2ccc(O)c(O)c2)C1O (centres unmarked) [Taxifolin] | – |

Further lines, the compound ahead of its results:

| Structure (SMILES) | IC50 [1] [µM] | also measured |
| --- | --- | --- |
| Oc1cc(O)c2c(c1)O[C@H](c1ccc(O)c(O)c1)[C@@H](O)C2 [(+) - Catechin] | – | IC50 [1, 8]: 132.8 ± 0.99 µM |
| O=C(/C=C/c1ccc(O)c(O)c1)O[C@@H]1C[C@](O)(C(=O)O)C[C@@H](O)[C@H]1O [Chlorogenic acid] | 31.2 ± 2.58 | IC50 [2]: 78.8 µM |
| Oc1cc(O)c2c(c1)O[C@H](c1cc(O)c(O)c(O)c1)[C@@H](O)C2 [Gallocatechin] | 81.9 ± 2.54 | – |
| COC(=O)[C@]1(O)C[C@@H](O)[C@@H](O)[C@H](OC(=O)/C=C/c2ccc(O)c(O)c2)C1 [Methyl chlorogenic acid] | – | IC50 [1, 8]: 192 ± 1.93 µM |
| Oc1cc(O)c2c(c1)O[C@H](c1ccc(O)c(O)c1)[C@H](O)[C@H]2c1c(O)cc(O)c2c1O[C@H](c1ccc(O)c(O)c1)[C@@H](O)C2 [Procyanidin B1] | > 200 | – |
| O=C(O)[C@]1(O)C[C@@H](O)[C@@H](O)[C@H](O)C1 [Quinic acid] | > 200 | – |
| O=C1O[C@H]([C@@H](O)CO)C(O)=C1O [Vc] | – | IC50 DPPH radical scavenging [3]: 1.93 ± 0.01 µg/mL (≈ 11 µM); IC50 ABTS radical scavenging [4]: 3.58 ± 0.03 µg/mL (≈ 20.3 µM); intracellular ROS level [5]: 110.92%; apoptosis rate [6]: 6.58% |
| Oc1cc(O)c2c(c1)O[C@H](c1ccc(O)c(O)c1)[C@@H](O)C2 [catechin] | – | IC50 [7]: 13.4 µM |
